Assay results as given in publication PMC5959779 (ACS chemical biology, 2018).
Like-named read-outs stand apart in the source and are kept apart here. Peptide text beside a SMILES is read from it. * marks the point of attachment. Cbz = O=C(OCc1ccccc1)*; CH2F = FC*

What was measured:
caspase-8 wild-type = experiment: differential scanning fluorimetry thermal stability; format: binding; conditions: DSF; for TM Values, Wild Type: zinc salts at 50 μM
caspase-8 C360A = experiment: as above; format: binding; conditions: DSF; for TM Values, C360A: zinc salts at 50 μM; for effect on Tm of caspase-8 C360A: incubation with other metals
caspase-3 [1] = target: T1, caspase-3 (Homo sapiens, UniProt P42574); experiment: caspase-3 cleavage of fluorogenic tetrapeptide substrate DEVD-AMC; format: biochemical
T1 sequence (P42574 29-175 limits assumed): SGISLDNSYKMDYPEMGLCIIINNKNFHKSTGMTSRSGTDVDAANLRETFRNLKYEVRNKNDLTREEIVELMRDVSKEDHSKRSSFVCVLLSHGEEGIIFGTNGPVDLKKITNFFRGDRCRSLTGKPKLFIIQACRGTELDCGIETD
T1 sequence (P42574 176-277 limits assumed): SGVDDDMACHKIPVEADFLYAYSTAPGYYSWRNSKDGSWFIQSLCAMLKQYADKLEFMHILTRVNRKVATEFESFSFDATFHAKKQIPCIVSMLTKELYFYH

caspase-7 [2] = target: T2, caspase-7 (Homo sapiens, UniProt P55210); experiment: caspase-7 cleavage of fluorogenic tetrapeptide substrate DEVD-AMC; format: biochemical
T2 sequence (P55210 24-198 limits assumed): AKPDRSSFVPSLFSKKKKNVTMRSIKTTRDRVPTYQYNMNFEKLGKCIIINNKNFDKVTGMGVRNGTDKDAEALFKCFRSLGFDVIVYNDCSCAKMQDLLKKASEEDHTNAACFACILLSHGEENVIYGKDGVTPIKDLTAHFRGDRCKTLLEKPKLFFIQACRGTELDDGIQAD
T2 sequence (P55210 207-303 limits assumed): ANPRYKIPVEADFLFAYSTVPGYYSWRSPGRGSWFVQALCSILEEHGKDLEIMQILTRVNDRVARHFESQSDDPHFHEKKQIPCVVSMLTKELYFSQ

caspase-8 [3] = target: T3, caspase-8 (Homo sapiens, UniProt Q14790); experiment: caspase-8 cleavage of fluorogenic tetrapeptide substrate LEHD-AMC; format: biochemical
caspase-3 [4] = target: T1, caspase-3; experiment: caspase-3 cleavage of protein substrates PAK2 and PARP, metal panel; format: biochemical
caspase-7 [5] = target: T2, caspase-7; experiment: caspase-7 cleavage of protein substrate PAK2, metal panel; format: biochemical
caspase-8 [6] = target: T3, caspase-8; experiment: caspase-8 cleavage of procaspase-7; format: biochemical; conditions: metal panel
[7] = read-out: KD for zinc; cited from earlier work
caspase-6 [8] = target: T4, caspase-6 (Homo sapiens, UniProt P55212); experiment: caspase-6 cleavage of preferred fluorogenic tetrapeptide substrate; format: biochemical
T4 sequence (P55212 24-179 limits assumed): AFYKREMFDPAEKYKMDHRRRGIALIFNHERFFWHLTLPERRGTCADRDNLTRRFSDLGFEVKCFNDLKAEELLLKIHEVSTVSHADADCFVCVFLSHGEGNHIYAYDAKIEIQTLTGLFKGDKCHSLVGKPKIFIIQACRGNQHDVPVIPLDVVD
T4 sequence (P55212 194-293 limits assumed): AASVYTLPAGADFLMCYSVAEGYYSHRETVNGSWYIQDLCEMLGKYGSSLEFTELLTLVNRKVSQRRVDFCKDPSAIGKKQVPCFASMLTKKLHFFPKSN

caspase-3 [9] = target: T1, caspase-3; experiment: zincon colorimetric zinc-binding stoichiometry; conditions: zincon absorbance at 620 nm
Outline: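 Caspase-3 and -7 were tested alone or with the active site occupied by zVAD; caspase-8 wild type and C360A were also tested. Mean ± SEM from three experiments on three separate days.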

caspase-3 [10] = target: T1, caspase-3; experiment: Fluozin-3 competition zinc affinity; format: binding; conditions: competition with Fluozin-3
Outline: (§1)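 Caspase titrated into reactions holding a constant amount of zinc and the fluorescent zinc indicator Fluozin-3. Each reaction was left to reach equilibrium, then Fluozin-3 fluorescence was read, with signal falling as caspase competed for zinc. Mean ± SEM from three experiments on three separate days.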

caspase-6 [11] = target: T4, caspase-6; experiment: Fluozin-3 competition zinc affinity; format: binding; conditions: competition with Fluozin-3
Outline: as §1

caspase-8 [12] = target: T3, caspase-8; experiment: Fluozin-3 competition zinc affinity; format: binding; conditions: competition with Fluozin-3
Outline: as §1

caspase-8 [13] = target: T3, caspase-8; experiment: size exclusion chromatography of caspase-8 oligomeric state; conditions: SEC after incubation
Outline: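 Oligomeric state of caspase-8 was resolved by size-exclusion chromatography into dimer and monomer peaks. Protein was run alone, after incubation with zVAD-FMK, or after inhibitor incubation followed by increasing zinc. Peak fractions were quantified as mean ± SEM from three experiments on three separate days.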

caspase-3 [14] = target: T1, caspase-3; conditions: cited from earlier work
caspase-6 [15] = target: T4, caspase-6; conditions: read-out: IC50 (unbuffered); cited from earlier work
[16] = test system: caspase-7 variant H131A/C171A; experiment: activity of caspase-7 variant in absence and presence of ZnCl2; format: biochemical; conditions: presence vs absence of ZnCl2
[17] = metal panel, peptide substrate DEVD-AMC
[18] = panel of biologically relevant metals
[19] = read-out: IC50 Values Unbuffered, total zinc, no zinc buffer, 10 nM caspase
[20] = zinc buffered (NTA), mixed model of inhibition, global fit

T3 sequence (Q14790 217-374 limits assumed): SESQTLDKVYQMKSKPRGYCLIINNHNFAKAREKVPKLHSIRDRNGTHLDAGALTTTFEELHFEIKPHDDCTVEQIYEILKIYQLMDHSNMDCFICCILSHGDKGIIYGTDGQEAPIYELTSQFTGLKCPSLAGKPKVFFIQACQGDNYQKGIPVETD
T3 sequence (Q14790 385-479 limits assumed): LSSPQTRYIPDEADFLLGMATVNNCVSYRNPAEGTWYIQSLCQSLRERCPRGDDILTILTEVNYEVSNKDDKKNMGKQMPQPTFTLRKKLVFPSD

With CC[C@H](C)[C@H](NC(C)=O)C(=O)N[C@@H](CCC(=O)O)C(=O)N[C@H](C(=O)N[C@H](C=O)CC(=O)O)[C@@H](C)O [Ac-IETD-CHO, acetyl-Ile-Glu-Thr-Asp-aldehyde, reference compound] (Ac-IETD-aldehyde) the Tm increase (caspase-8 wild-type) was 27 °C, the “TM Values, Wild Type” value (caspase-8 wild-type) was 75.5 ± 0.3 °C and the “TM Values, C360A” value (caspase-8 C360A) was 46.4 ± 0.2 °C.
[Cd] [Cadmium, cadmium] showed an activity remained (caspase-3 [1]; [17]) of 39%, an activity remained (caspase-7 [2]; [17]) of 84% and an activity remained (caspase-8 [3]; metal panel, peptide substrate LEHD-AMC) of 12%. For the same molecule, the “effect on cleavage of protein substrate PARP” value (caspase-3 [4]) was “inhibitory effect”, the “effect on cleavage of protein substrate PAK2” value (caspase-7 [5]) was “had an inhibitory effect” and the “effect on cleavage of procaspase-7 (C186A)” value (“effect on cleavage … (C186A)” for short) (caspase-8 [6]) was “minor impact”.
In the case of [Cu] [Copper, copper], the “effect on cleavage of protein substrate PAK2” value (caspase-3 [4]) is reported as “did not observe”, the “effect on cleavage … (C186A)” value (caspase-8 [6]) is reported as “minor impact” and the “effect on Tm of caspase-8 C360A” value (caspase-8 C360A) is reported as “failed to significantly alter”.
In the case of COc1ccc(N(CC(=O)O)CC(=O)O)c(OCCOc2cc(-c3c4cc(F)c(=O)cc-4oc4cc(O)c(F)cc34)ccc2NCC(=O)O)c1 [Fluozin-3], the Kd [7] is given as 15 nM.
With [Zn+2] [Zinc, zinc] the “effect on peptide substrate cleavage” value (caspase-3 [1]; [18]) was “inhibited”, the IC50 (caspase-3 [1]; [19]) was 104 ± 26 nM and the Ki (caspase-3 [1]; [20]) was 6.9 nM. The IC50 (caspase-6 [8]; [19]) was 4530 ± 1100 nM, the Ki (caspase-6 [8]; zinc buffered (NTA), assumed noncompetitive) was 2.6 nM and the “effect on peptide substrate cleavage” value (caspase-7 [2]; [18]) was “inhibited”. For the same molecule, the IC50 (caspase-7 [2]; [19]) was 1580 ± 750 nM, the Ki (caspase-7 [2]; zinc buffered (citrate), mixed model of inhibition, global fit) was 76.1 nM and the “effect on peptide substrate cleavage” value (caspase-8 [3]; [18]) was “inhibited”. The IC50 (caspase-8 [3]; [19]) was 367 ± 38 nM, the Ki (caspase-8 [3]; [20]) was 4.3 nM and the “effect on cleavage of protein substrate PARP” value (caspase-3 [4]) was “inhibitory effect”. The “effect on cleavage … (C186A)” value (caspase-8 [6]) was “significant impact”, the “zincs bound per caspase monomer (stoichiometry)” value (caspase-3 [9]) was “three” and the “zinc affinity (KD via Cheng-Prusoff)” value (caspase-3 [10]) was “low nanomolar affinity”. The “zinc affinity (KD via Cheng-Prusoff)” value (caspase-6 [11]) was “low nanomolar affinity”, the “zinc affinity (KD via Cheng-Prusoff)” value (caspase-8 [12]) was “low nanomolar affinity” and the “caspase-8 eluting as dimer” value (caspase-8 [13]) was 10%. The “caspase-8 eluting as monomer” value (caspase-8 [13]) was 90%, the “destabilization of caspase-8 C360A (Tm decrease)” value (caspase-8 C360A) was 5 °C and the “zinc concentration at which caspase-3 is inhibited” value (caspase-3 [14]) was ≥ 1.7 nM. The IC50 (caspase-6 [15]) was 4500 nM.
In the case of O=C(O)c1ccccc1NN=C(N=Nc1cc(S(=O)(=O)O)ccc1O)c1ccccc1 [Zincon], the Kd [7] is listed as 12000 nM.
With [Cl-].[Cl-].[Zn+2] [ZnCl2] the “effect on cleavage of protein substrate PAK2” value (caspase-3 [4]) was “completely inhibited”, the “effect on cleavage of protein substrate PAK2” value (caspase-7 [5]) was “inhibited” and the “destabilization of caspase-8 (Tm decrease)” value (caspase-8 wild-type) was “approximately 3 °C”. For the same molecule, the “TM Values, Wild Type” value (caspase-8 wild-type) was 44.5 ± 0.4 °C, the “destabilization of caspase-8 C360A (Tm decrease)” value (caspase-8 C360A) was 5 °C and the “TM Values, C360A” value (caspase-8 C360A) was 41.5 ± 0.9 °C. For the same molecule, the “inhibition of variant activity” value [16] was “inhibited by zinc in a similar fashion to wild-type”.
With O=S(=O)([O-])[O-].[Zn+2] [ZnSO4] the “effect on cleavage of protein substrate PAK2” value (caspase-3 [4]) was “completely inhibited”, the “effect on cleavage of protein substrate PAK2” value (caspase-7 [5]) was “inhibited” and the “destabilization of caspase-8 (Tm decrease)” value (caspase-8 wild-type) was “approximately 3 °C”. For the same molecule, the “TM Values, Wild Type” value (caspase-8 wild-type) was 44.8 ± 0.3 °C, the “destabilization of caspase-8 C360A (Tm decrease)” value (caspase-8 C360A) was 5 °C and the “TM Values, C360A” value (caspase-8 C360A) was 41.6 ± 0.6 °C.
For [Ca+2] [calcium], the “effect on Tm of caspase-8 C360A” value (caspase-8 C360A) was “failed to significantly alter”.
In the case of [Co] [cobalt], the “effect on cleavage of protein substrate PAK2” value (caspase-3 [4]) is reported as “did not observe”.
For [Fe] [iron], the “effect on Tm of caspase-8 C360A” value (caspase-8 C360A) was “failed to significantly alter”.
In the case of CC(NC(=O)C(NC(=O)OCc1ccccc1)C(C)C)C(=O)NC(CC(=O)O)C(=O)CF (stereo not drawn) [zVAD-FMK, carbobenzoxy-Val-Ala-Asp-fluoromethylketone, reference compound] (Cbz-Val-Ala-Asp-CH2F; configuration not given here), the “inhibition of caspase activity” value (caspase-3 [1]; two-hour incubation) is reported as “completely inhibited”, the “inhibition of caspase activity” value (caspase-7 [2]; two-hour incubation) is reported as “completely inhibited” and the “caspase-8 eluting as dimer” value (caspase-8 [13]) is reported as 63%. The “caspase-8 eluting as monomer” value (caspase-8 [13]) was 37%.
